Reference: paper PMC3080470 (Biopharmaceutics & drug disposition, 2011)
Read-outs that look alike come from different tables or passages of the source. Marks after values point to notes of the source that are not given here. Numbered stars: 1 amine (or outer) side, 2 acyl side, 3 side chain; on linkers, the order of the positions; unused ones are H or OH. Bridge positions count the residues as written; N and C are the ends. Square brackets hold non-standard residues; d marks the D form. Peptide text beside a SMILES is read from it. * marks the point of attachment. hTyr(3S-OH,4S-OH,3'-OSO3H) = N[C@H](C(=O)O)[C@H](O)[C@@H](O)c1ccc(O)c(OS(=O)(=O)O)c1; Orn(4R-OH,5R-OH) = O=C([C@H](C[C@@H](O)[C@@H](O)N[*:3])N[*:1])[*:2]; Pro(3S-OH,4S-Me) = C[C@H]1CN[C@H](C(=O)O)[C@H]1O; X1 = CCCCCOc1ccc(-c2cc(-c3ccc(C(=O)*)cc3)no2)cc1; Gln(3R-OH) = NC(=O)C[C@@H](O)[C@H](N)C(=O)O; Hyp = O=C(O)[C@@H]1C[C@@H](O)CN1

What was measured:
[1] = Micafungin serum fraction unbound by equilibrium dialysis; type: in vitro ADME; conditions: human, pH 7.4
Method in brief: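 Serum from neonates (23–40 wk gestation, postnatal 1–52 days, 0.6–3.5 kg; n=6) or adults (n=6) spiked with 10 μM test compound. Dialysed against an equal volume of 100 mM sodium phosphate, pH 7.4, for 4.5 hr at 37°C with 100 rpm shaking. Both sides quantified by HPLC-fluorescence (ex 273/em 464 nm) with diclofenac internal standard and matrix-matched calibration. fu = buffer/serum concentration.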

[2] = cited from earlier work
[3] = adult; well-stirred model, fu 0.004, QH 21 ml/min/kg; ref Yanni et al. [8]; cited from earlier work
[4] = cited from earlier work; remark: listed apart in the source
[5] = tested on: sandwich-cultured human hepatocytes; conditions: cited from earlier work
[6] = human adult, ref Yanni et al. [8]

Q: With `CCCCCOc1ccc(-c2cc(-c3ccc(C(=O)N[C@H]4C[C@@H](O)[C@@H](O)NC(=O)[C@@H]5[C@@H](O)[C@@H](C)CN5C(=O)[C@H]([C@H](O)CC(N)=O)NC(=O)[C@H]([C@H](O)[C@@H](O)c5ccc(O)c(OS(=O)(=O)O)c5)NC(=O)[C@@H]5C[C@@H](O)CN5C(=O)[C@H]([C@@H](C)O)NC4=O)cc3)no2)cc1` [Micafungin] (X1-[Orn(4R-OH,5R-OH)]T[Hyp][hTyr(3S-OH,4S-OH,3'-OSO3H)][Gln(3R-OH)][Pro(3S-OH,4S-Me)]; lactam 1-C) as the molecule, how does the fraction unbound at 4.5 hr, 10 μM ([1]; serum from adults) read?
A: 0.004

Q: What about the fraction unbound at 4.5 hr, 10 μM ([1]; serum from neonates) of the same molecule?
A: 0.033

Q: And the plasma protein binding ([2]; in humans and animals)?
A: > 99%

Q: What about the “binding to plasma proteins” value ([2]; stated in abstract, no reference given) of the same molecule?
A: > 99.5%

Q: What about the “Calculated Biliary Cl” value [3] of the same molecule?
A: 0.101 ± 0.062 mL/min/kg

Q: What about the “Calculated Plasma Cl” value [3] of the same molecule?
A: 0.175 ± 0.012 mL/min/kg

Q: What about the “Observed Biliary Cl” value [4, 6] of the same molecule?
A: 0.160 mL/min/kg

Q: What about the “Observed Plasma Cl” value [4, 6] of the same molecule?
A: 0.229 mL/min/kg

Q: What about the “Observed Plasma Cl” value ([4]; human neonate, ref Heresi et al. [5]) of the same molecule?
A: 0.622 ^# ml/min/kg

Q: What about the “share of plasma clearance that occurs via biliary elimination of the parent drug” value ([4]; pharmacokinetic studies with 14C-micafungin) of the same molecule?
A: approximately 90%

Q: And the “Intrinsic Biliary Cl” value ([5]; adult, sandwich-cultured human hepatocytes, B-CLEAR, ref Yanni et al. [8])?
A: 14 ± 9 µL/min/mg

Q: And the “Intrinsic Accumulation Cl” value ([5]; adult, sandwich-cultured human hepatocytes, ref Yanni et al. [8])?
A: 24 ± 2 µL/min/mg

Q: And the “In vitro intrinsic accumulation Cl” value ([5]; sandwich-cultured human hepatocytes from adult liver donors, no albumin)?
A: 23.5 ± 1.6 µL/min/mg

Q: Which “unbound fraction in blood” value [2] does the source give for Caspofungin here?
A: about 3.5%

Q: What about the “clearance in neonates (< 3 months) compared to older children (2-11y)” value ([4]; human) of the same molecule?
A: significantly lower
